Measurements reported in ChEMBL document CHEMBL1137490, “Design, synthesis and cardioprotective effect of a new class of dual-acting agents: phenolic tetrahydro-beta-carboline RGD peptidomimetic conjugates” (Bioorg Med Chem, 2007).
Residues, ends and D or L forms follow the SMILES beside them.

Tests used:
[1] = tested on: PC-12; experiment: Scavenging activity against hydrogen peroxide radical generation in rat PC12 cells assessed as cell survival by MTT assay; type: functional, cell-based
Summary of the method: (§1)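 PC12 cells in DMEM with 10% heat-inactivated horse serum, 5% FBS, 1.0 mM pyruvate, penicillin/streptomycin, 37 °C, 5% CO2; seeded 20,000/well on poly-L-lysine, 24 h attachment. Pretreated 1 h with 12.5–200 µM. Insult: 2 mM SNP 2 h (NO), 1 mM H2O2 1 h, or 1 mM H2O2/30 µM Fe(II) 1 h (•OH). For SNP, fresh media then 14 h culture. Survival by MTT; EC50 (µM).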

[2] = tested on: PC-12; experiment: Scavenging activity against […] generation in rat PC12 cells assessed as cell survival by MTT assay; type: functional, cell-based; summary of the method: as §1
[3] = tested on: PC-12; experiment: Scavenging activity against nitric oxide radical generation in rat PC12 cells assessed as cell survival by MTT assay; type: functional, cell-based; summary of the method: as §1
[4] = tested on: Aorta; experiment: Scavenging activity against nitric oxide radical generation in Wistar rat aortic strips cells assessed as inhibition of acetylcholine-induced vasorelaxation at 1 umol/L; type: functional, tissue-based
Summary of the method: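 Rat aortic strips in 37 °C oxygenated (95% O2/5% CO2) Krebs, pH 7.4, on tension transducers. Precontracted with noradrenaline (final 10^-9 mol/L), washed, stabilized 30 min, recontracted; at peak, compound in water (final 10^-6 mol/L) or NS added, then ACh (final 10^-6 mol/L). Percent inhibition of ACh-induced relaxation recorded.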

[5] = species on record: Rattus norvegicus; experiment: Antithrombotic effect in Wistar rat assessed as reduction in wet thrombus mass at 5 umol/L; type: functional
Summary of the method: (§2)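 Male Wistar rats 250-300 g, sodium pentobarbital 80.0 mg/kg ip; arteriovenous shunt (polyethylene tube with weighed 6 cm thread, sodium heparin 50 IU/mL in NS) from right carotid to left jugular vein. Compound dissolved in NS just before use, kept on ice, injected via tube; NS vehicle. Blood flowed 15 min; wet thrombus weighed, dry weight after 2 weeks in desiccator.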

[6] = species on record: Rattus norvegicus; experiment: Antithrombotic effect in Wistar rat assessed as reduction in dry thrombus mass at 5 umol/L; type: functional; summary of the method: as §2
[7] = tested on: Aorta; experiment: Scavenging activity against nitric oxide radical generation in Wistar rat aortic strips cells assessed as inhibition of acetylcholine-induced vasorelaxation at 0.1 umol/L
[8] = tested on: Aorta; experiment: Scavenging activity against nitric oxide radical generation in Wistar rat aortic strips cells assessed as inhibition of acetylcholine-induced vasorelaxation at 0.01 umol/L
[9] = species on record: Rattus norvegicus; experiment: Protective effect in sham ischemia reperfusion Wistar rat model assessed as malondialdehyde per mg of protein; type: functional
[10] = species on record: Rattus norvegicus; experiment: Protective effect in ischemia reperfusion Wistar rat model assessed as malondialdehyde per mg of protein; type: functional
[11] = tested on: Rattus norvegicus; experiment: Reduction in infarct size in ischemia reperfusion Wistar rat model assessed as infarct size over risk zone at 10 mg/kg; type: functional; design: scale not given: the % may be the effect or the level left
Summary of the method: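 Male Wistar rats 250-300 g, pentobarbital 80.0 mg/kg ip; left coronary artery occluded 30 min by snare, then 120 min reperfusion. Compound 10 mg/kg in DMSO–0.9% NaCl (1:103 v/v) infused transjugularly 15 min before occlusion. Ventricular 1 mm slices stained with 1% TTC 15 min at 37 °C, with Evans blue for area at risk; infarct/risk zone %, n = 8, mean ± SE, t-test.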

Row | SMILES | EC50 [1] [µM] | EC50 [2] [µM] | EC50 [3] [µM] | inhibition [4] [%] | Activity [5] [mg] | Activity [6] [mg] | inhibition [7] [%] | inhibition [8] [%] | also measured
1 | COc1cc(C2N[C@H](C(=O)N[C@@H](CCCNC(=N)N)C(=O)NNCC(=O)N[C@@H](CC(=O)O)C(=O)N[C@H](C(=O)O)C(C)C)Cc3c2[nH]c2ccccc32)cc(OC)c1O (stereo partly drawn) [listing 1 of 2 here] | 41.2 | 90.3 | 91.2 | – | – | – | – | – | –
2 | COc1cc(C2N[C@H](C(=O)O)Cc3c2[nH]c2ccccc32)cc(OC)c1O (stereo partly drawn) | 34.5 | 85.9 | 88.4 | 81 | 44.01 | 8.03 | 55.3 | 10.8 | –
3 | CC(C)[C@H](NC(=O)[C@H](CC(=O)O)NC(=O)CNNC(=O)[C@@H](N)CCCNC(=N)N)C(=O)O | – | – | – | – | 34.98 | 7.05 | – | – | –
4 | COc1cc(C2N[C@H](C(=O)NN(CCCNC(=N)N)CC(=O)NCC(=O)N[C@@H](CC(=O)O)C(=O)N[C@H](C(=O)O)C(C)C)Cc3c2[nH]c2ccccc32)cc(OC)c1O (stereo partly drawn) [listing 1 of 2 here] | – | – | – | – | 21.05 | 2.23 | – | – | Activity [9]: 2.52 nmol/mg; Activity [10]: 2.91 nmol/mg; Activity [11]: 35%
5 | COc1cc(C2N[C@H](C(=O)NN(CCCNC(=N)N)CC(=O)NCC(=O)N[C@H](CC(=O)O)C(=O)N[C@H](C(=O)O)C(C)C)Cc3c2[nH]c2ccccc32)cc(OC)c1O (stereo partly drawn) | – | – | – | 97.2 | – | – | 75.3 | 28.3 | –
6 | COc1cc(C2N[C@H](C(=O)N[C@@H](CCCNC(=N)N)C(=O)NNCC(=O)N[C@@H](CC(=O)O)C(=O)N[C@H](C(=O)O)C(C)C)Cc3c2[nH]c2ccccc32)cc(OC)c1O (stereo partly drawn) [listing 2 of 2 here] | – | – | – | – | 24.54 | 3.79 | – | – | –
7 | CC(C)[C@H](NC(=O)CN(CC(=O)O)NC(=O)CNC(=O)[C@@H](N)CCCNC(=N)N)C(=O)O | – | – | – | – | 41.8 | 7.83 | – | – | –
8 | COc1cc(C2N[C@H](C(=O)N[C@@H](CCCNC(=N)N)C(=O)NNCC(=O)N[C@H](CC(=O)O)C(=O)N[C@H](C(=O)O)C(C)C)Cc3c2[nH]c2ccccc32)cc(OC)c1O (stereo partly drawn) | – | – | – | 95.8 | – | – | 71 | 14.1 | –
9 | CC(C)[C@H](NC(=O)[C@H](CC(=O)O)NC(=O)CNC(=O)CN(N)CCCNC(=N)N)C(=O)O | – | – | – | – | 27.04 | 4.39 | – | – | –
10 | COc1cc(C2N[C@H](C(=O)N[C@@H](CCCNC(=N)N)C(=O)NCC(=O)NN(CC(=O)O)CC(=O)N[C@H](C(=O)O)C(C)C)Cc3c2[nH]c2ccccc32)cc(OC)c1O (stereo partly drawn) | 45.7 | 93.2 | 90.2 | 90.1 | 25.46 | 4.85 | 63.7 | 13 | –
11 | CC(C)[C@H](NC(=O)[C@H](CC(=O)O)NC(=O)CNC(=O)[C@@H](N)CCCNC(=N)N)C(=O)O (H-RGDV-OH) | – | – | – | – | 35.75 | 6.78 | – | – | –
12 | COc1cc(C2N[C@H](C(=O)NN(CCCNC(=N)N)CC(=O)NCC(=O)N[C@@H](CC(=O)O)C(=O)N[C@H](C(=O)O)C(C)C)Cc3c2[nH]c2ccccc32)cc(OC)c1O (stereo partly drawn) [listing 2 of 2 here] | 75.4 | 95.1 | 96.5 | – | – | – | – | – | –
